In ChEMBL document CHEMBL1687793, “Complementation of a Saccharomyces cerevisiae ERG11/CYP51 (sterol 14α-demethylase) doxycycline-regulated mutant and screening of the azole sensitivity of Aspergillus fumigatus isoenzymes CYP51A and CYP51B” (2010):
In brackets after ≈: the same amount, converted by molar mass.

Columns and labels:
Format in all cases: functional
Saccharomyces cerevisiae [1] = experiment: Antimicrobial activity against Saccharomyces cerevisiae YUG37 transformed with plasmid carrying cyp51A gene with doxycycline-regulatable promoter by broth dilution method in presence of doxycycline
Method in brief: (§1)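 CLSI M27-A2 broth microdilution in induction medium (galactose plus raffinose, 2%) containing 5 μg ml−1 doxycycline. Inoculum 2.5 × 10^3 cells ml−1. Final fluconazole 0.031–16 μg ml−1; clotrimazole, itraconazole and posaconazole 0.004–2.0 μg ml−1. Plates incubated at 30°C and scored at 72 h. MIC is the lowest concentration giving ≥80% growth inhibition versus drug-free control wells.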

Saccharomyces cerevisiae [2] = experiment: Antimicrobial activity against Saccharomyces cerevisiae YUG37 transformed with plasmid carrying cyp51B gene with doxycycline-regulatable promoter by broth dilution method in presence of doxycycline; method in brief: as §1
Saccharomyces cerevisiae [3] = experiment: Antimicrobial activity against Saccharomyces cerevisiae YUG37 transformed with plasmid carrying cyp51A gene in reverse orientation without doxycycline-regulatable promoter by broth dilution method
Method in brief: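 Reverse-oriented cyp51A control strain tested in galactose/raffinose medium without doxycycline. Otherwise CLSI M27-A2 broth microdilution with inoculum 2.5 × 10^3 cells ml−1. Incubated at 30°C and read at 72 h. MIC is the lowest concentration giving ≥80% growth inhibition relative to control wells.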

Saccharomyces cerevisiae [4] = experiment: Induction of 14alpha-Methylergosta 8,24-dien- 3beta-6alpha-diol production in Saccharomyces cerevisiae YUG37 transformed with plasmid carrying cyp51A gene with compound-regulatable promoter by GC-MS analysis
Method in brief: (§2)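 YUG37-erg11 yeast (native ERG11 under a doxycycline-regulatable promoter) carrying pYES2.1 with intronless A. fumigatus cyp51A or cyp51B. Single colonies, triplicate constructs, were grown in YM with 2% galactose/raffinose plus 5 μg ml−1 doxycycline for 72 h at 30°C and 180 rpm. Sterols were analysed by GC-MS and reported as mean % of sterol composition (SD).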

Saccharomyces cerevisiae [5] = experiment: Induction of 14alpha-Methylergosta 8,24-dien- 3beta-6alpha-diol production in Saccharomyces cerevisiae YUG37 transformed with plasmid carrying cyp51B gene with compound-regulatable promoter by GC-MS analysis; method in brief: as §2
Saccharomyces cerevisiae [6] = experiment: Induction of 14alpha-Methylergosta 8,24-dien- 3beta-6alpha-diol production in Saccharomyces cerevisiae YUG37 transformed with plasmid carrying cyp51A gene in reverse orientation without doxycycline-regulatable promoter by GC-MS analysis
Method in brief: (§3)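 The control was YUG37-erg11 transformed with pYES2.1 carrying reverse-oriented cyp51A, in triplicate. It was cultured 72 h (30°C, 180 rpm) in galactose/raffinose (2%) YM either with 5 μg ml−1 doxycycline or without doxycycline. GC-MS sterol profiling gave mean % of sterol composition (SD).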

Saccharomyces cerevisiae [7] = experiment: Induction of ergosterol production in Saccharomyces cerevisiae YUG37 transformed with plasmid carrying cyp51A gene with compound-regulatable promoter by GC-MS analysis; method in brief: as §2
Saccharomyces cerevisiae [8] = experiment: Induction of ergosterol production in Saccharomyces cerevisiae YUG37 transformed with plasmid carrying cyp51B gene with compound-regulatable promoter by GC-MS analysis; method in brief: as §2
Saccharomyces cerevisiae [9] = experiment: Induction of ergosterol production in Saccharomyces cerevisiae YUG37 transformed with plasmid carrying cyp51A gene in reverse orientation without doxycycline-regulatable promoter by GC-MS analysis; method in brief: as §3
Saccharomyces cerevisiae [10] = experiment: Induction of 4alpha-methylfecosterol production in Saccharomyces cerevisiae YUG37 transformed with plasmid carrying cyp51A gene with compound-regulatable promoter by GC-MS analysis; method in brief: as §2
Saccharomyces cerevisiae [11] = experiment: Induction of 4alpha-methylfecosterol production in Saccharomyces cerevisiae YUG37 transformed with plasmid carrying cyp51B gene with compound-regulatable promoter by GC-MS analysis; method in brief: as §2
Saccharomyces cerevisiae [12] = experiment: Induction of 4alpha-methylfecosterol production in Saccharomyces cerevisiae YUG37 transformed with plasmid carrying cyp51A gene in reverse orientation without doxycycline-regulatable promoter by GC-MS analysis; method in brief: as §3
Saccharomyces cerevisiae [13] = experiment: Induction of 4,14alpha-dimethylcholesta 8,24-dienol production in Saccharomyces cerevisiae YUG37 transformed with plasmid carrying cyp51A gene with compound-regulatable promoter by GC-MS analysis; method in brief: as §2
Saccharomyces cerevisiae [14] = experiment: Induction of 4,14alpha-dimethylcholesta 8,24-dienol production in Saccharomyces cerevisiae YUG37 transformed with plasmid carrying cyp51B gene with compound-regulatable promoter by GC-MS analysis; method in brief: as §2
Saccharomyces cerevisiae [15] = experiment: Induction of 4,14alpha-dimethylcholesta 8,24-dienol production in Saccharomyces cerevisiae YUG37 transformed with plasmid carrying cyp51A gene in reverse orientation without doxycycline-regulatable promoter by GC-MS analysis; method in brief: as §3
Saccharomyces cerevisiae [16] = experiment: Induction of lanosterol/obtusifoliol production in Saccharomyces cerevisiae YUG37 transformed with plasmid carrying cyp51A gene with compound-regulatable promoter by GC-MS analysis; method in brief: as §2
Saccharomyces cerevisiae [17] = experiment: Induction of lanosterol/obtusifoliol production in Saccharomyces cerevisiae YUG37 transformed with plasmid carrying cyp51B gene with compound-regulatable promoter by GC-MS analysis; method in brief: as §2
Saccharomyces cerevisiae [18] = experiment: Induction of lanosterol/obtusifoliol production in Saccharomyces cerevisiae YUG37 transformed with plasmid carrying cyp51A gene in reverse orientation without doxycycline-regulatable promoter by GC-MS analysis; settings: in the assay text read “with doxycycline-regulatable promoter” for “without doxycycline-regulatable promoter”; method in brief: as §3
Saccharomyces cerevisiae [19] = experiment: Ratio of MIC for Saccharomyces cerevisiae YUG37 transformed with plasmid carrying cyp51A gene with compound-regulatable promoter to MIC for Saccharomyces cerevisiae YUG37 transformed with plasmid carrying cyp51B gene with compound-regulatable promoter

SMILES: Clc1ccccc1C(c1ccccc1)(c1ccccc1)n1ccnc1 [CLOTRIMAZOLE]
- MIC (Saccharomyces cerevisiae [1]): 0.016 µg/mL
- MIC (Saccharomyces cerevisiae [2]): 0.016 µg/mL
- MIC (Saccharomyces cerevisiae [3]): 0.016 µg/mL (≈ 0.0464 µM)

SMILES: C[C@H]1c2cccc(O)c2C(=O)C2=C(O)[C@]3(O)C(=O)C(C(N)=O)=C(O)[C@@H](N(C)C)[C@@H]3[C@@H](O)[C@@H]21.O [DOXYCYCLINE]
- Activity (Saccharomyces cerevisiae [4]): 20.5%
- Activity (Saccharomyces cerevisiae [5]): 10.5%
- Activity (Saccharomyces cerevisiae [6]): 51.1%
- Activity (Saccharomyces cerevisiae [7]): 40.8%
- Activity (Saccharomyces cerevisiae [8]): 39.5%
- Activity (Saccharomyces cerevisiae [9]): 4%
- Activity (Saccharomyces cerevisiae [10]): 2%
- Activity (Saccharomyces cerevisiae [11]): 1.7%
- Activity (Saccharomyces cerevisiae [12]): 1.9%
- Activity (Saccharomyces cerevisiae [13]): 2.6%
- Activity (Saccharomyces cerevisiae [14]): 2.9%
- Activity (Saccharomyces cerevisiae [15]): 3.3%
- Activity (Saccharomyces cerevisiae [16]): 34.1%
- Activity (Saccharomyces cerevisiae [17]): 45.4%
- Activity (Saccharomyces cerevisiae [18]): 40.6%

SMILES: OC(Cn1cncn1)(Cn1cncn1)c1ccc(F)cc1F [FLUCONAZOLE]
- MIC (Saccharomyces cerevisiae [1]): 8 µg/mL
- MIC (Saccharomyces cerevisiae [2]): 0.5 µg/mL
- MIC (Saccharomyces cerevisiae [3]): 0.25 µg/mL (≈ 0.816 µM)
- Ratio (Saccharomyces cerevisiae [19]): 16

SMILES: CCC(C)n1ncn(-c2ccc(N3CCN(c4ccc(OCC5COC(Cn6cncn6)(c6ccc(Cl)cc6Cl)O5)cc4)CC3)cc2)c1=O (stereo unspecified) [ITRACONAZOLE]
- MIC (Saccharomyces cerevisiae [1]): 0.125 µg/mL
- MIC (Saccharomyces cerevisiae [2]): 0.125 µg/mL
- MIC (Saccharomyces cerevisiae [3]): 0.031 µg/mL (≈ 0.0439 µM)

SMILES: CC[C@@H]([C@H](C)O)n1ncn(-c2ccc(N3CCN(c4ccc(OC[C@@H]5CO[C@@](Cn6cncn6)(c6ccc(F)cc6F)C5)cc4)CC3)cc2)c1=O [POSACONAZOLE]
- MIC (Saccharomyces cerevisiae [1]): 0.063 µg/mL
- MIC (Saccharomyces cerevisiae [2]): 0.063 µg/mL
- MIC (Saccharomyces cerevisiae [3]): 0.063 µg/mL (≈ 0.0899 µM)

SMILES: C[C@@H](c1ncncc1F)[C@](O)(Cn1cncn1)c1ccc(F)cc1F [VORICONAZOLE]
- MIC (Saccharomyces cerevisiae [1]): 0.004 µg/mL
- MIC (Saccharomyces cerevisiae [2]): 0.004 µg/mL
- MIC (Saccharomyces cerevisiae [3]): 0.004 µg/mL (≈ 0.0115 µM)
